Source: PubChem (several laboratories)
A selection: hits, their analogues and other compounds. The true share with any hit is near 3.5%.
bCat nuc transl: modulators of beta-catenin nuclear translocation, primary screen, imaging, HeLa cells, immunofluorescence, high-content; nuclear translocation activity, % at 5 µM; 190,000 tested, 0.3% active; AID 1665, 2009;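 active = nuclear translocation activity above 50% at 5 µM, with a well cell count of 50 or more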;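 note: per-cell ratio of nuclear to cytoplasmic median beta-catenin stain intensity; plate controls were DMSO negative control for no effect and GSK-3 inhibitor IX positive control for full effect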
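Test system: human HeLa cells, native beta-catenin. Compound dosing: 5 µM primary single dose, 0.1% DMSO, 0.02–20 µM confirmation series. Incubation: compound exposure 24 h at 37°C. Detection: beta-catenin immunostaining with DAPI counterstain, 20x imaging, 6 fields/well. Read-out basis: Nuclear/cytoplasmic beta-catenin signal ratio, % activation.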
MT stabilizer: microtubule stabilizers in HeLa cells, primary screen, imaging, high-content imaging. HeLa tubulin immunostaining HCS, 24 h; share of cells brighter than vehicle mean+2SD. % tubulin-high responders, % at 10 µM. 200,000 tested, 0.83% active. AID 2205, 2009;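 active = plate Z-score above 3 for both tubulin-high and condensed-nucleus cell shares, with cell loss under 80%, at 10 µM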;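 note: anti alpha tubulin signal scored within the nucleus-defined area of each cell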
BB579 growth dn: growth inhibitors of yeast BB579 in restrictive medium, primary screen, yeast lifespan-shortening project, S. cerevisiae. OD615, 48 h. inhibition, % at 10 µM. 140,000 tested, 0.51% active;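 active = inhibition above a set limit, 3 SD over the mean compound inhibition, cut at about 44% in these data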
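controls = amphotericin B 10 µg/mL, positive | assay system = DeaD yeast strain BB579 | schedule = 48 h compound exposure at 30 °C after 4 h preincubation | detection = OD615 turbidity measurement | medium = restrictive CSMM-D medium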
Yeast lifespan up: compounds extending yeast replicative lifespan, primary screen, S. cerevisiae, OD615; inhibition of the nicotinamide effect, % at 10 µM; 130,000 tested, 0.68% active; S. cerevisiae growth with nicotinamide; deaD strain in restrictive glucose medium;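 active = inhibition above a set limit, placed 3 SD over the median of all compounds, cut at about 26% in these data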;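 note: 0% = nicotinamide-treated wells and 100% = cells grown without nicotinamide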
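assay system = DeaD-strain S. cerevisiae | measured by = absorbance at 615 nm | probe or stimulus = nicotinamide 1.5 mM | buffer or medium = CSMM-D glucose medium, restrictive | times = 48 h at 30 °C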
RAM network inh: inhibitors of the yeast RAM network, primary screen, dse1pr::URA3 reporter, 5-FOA selection | S. cerevisiae dse1pr::URA3 reporter, 5-FOA growth OD615, 2 d; analog-sensitive cbk1-as2 kinase mutant strain | inhibition, % at 50 µM | 190,000 tested, 1.8% active;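 active = inhibition above a set limit, 3 SD over mean compound inhibition, cut at about 8.4% in these data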;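 note: 0% = DMSO-only wells with no growth and 100% = 10 µM 1-NA-PP1 full growth; inhibition rescues growth on 5-FOA so higher OD means more RAM inhibition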
Efa HMGR inh: inhibitors of E. faecalis class II HMGR, primary screen, biochemical, Enterococcus faecalis; HMG-CoA reductase (Enterococcus faecalis, mvaE); purified E. faecalis HMGR, NADPH absorbance 340 nm kinetic; inhibition, % at 10 µM; 190,000 tested, 0.41% active; AID 1066, 2008;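 active = inhibition above a set limit, the median over all tested compounds plus 3 SD, cut at about 9.5% in these data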;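 note: enzyme runs in reverse so mevalonate oxidation gives rising NADPH absorbance; 0% = complete reaction with DMSO and 100% = background rate lacking mevalonate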
Active calls of the source: *; · = no result shown.

SMILES | bCat nuc transl | MT stabilizer | BB579 growth dn | Yeast lifespan up | RAM network inh | Efa HMGR inh
Cc1cc2c(c(=O)o1)C(c1cccs1)C(C#N)=C(N)O2 (stereo not drawn) | -1 | 3 | -7 | 11 | 0 | -6
CC(C)Oc1ccccc1/C=N/Nc1ccccc1[N+](=O)[O-] | 0 | 2 | -39 | -2 | 8.5* | 1
Cc1ccc(-c2nn(CC(=O)NN3CCOCC3)c(=O)c3ccccc23)cc1 | -4 | · | · | · | · | ·
CCC1(C)OCC(Cn2c3ccccc3c3ccccc32)O1 (stereo not drawn) | 63* | 5 | -12 | · | 0 | -7
O=C(CCNC(=O)c1ccccc1Cl)Nc1cc(C(F)(F)F)ccc1Cl | -4 | 2 | -20 | -4 | 1 | -2
Cc1[nH]c2ccccc2c1/C=N/Nc1ccccc1[N+](=O)[O-] | -4 | 7 | · | · | 8.8* | -8
COc1ccc2cc(C3NC(=O)c4ccccc4N3)c(Cl)nc2c1 (stereo not drawn) | 1 | 4 | · | · | 4 | 19*
Cc1ncccc1C(=O)N1CCCC(CNC(=O)C2(c3ccc(Cl)cc3)CC2)C1 (stereo not drawn) | 0 | 1 | · | · | 0 | -1
CCN(CC)CCCC(C)NC(=O)c1ccc(C(F)(F)F)cc1 (stereo not drawn) | -1 | 3 | · | · | 2 | -5
COc1ccc(C(=O)NCC(=O)NCCc2c[nH]c3ccccc23)cc1OC | -2 | 3 | · | · | 1 | -1
CCOc1ccc2c(c1)C(N(CCN1CCOCC1)C(=O)Nc1ccccc1)CC(C)(C)O2 (stereo not drawn) | 0 | 2 | · | · | 1 | -1
COc1ccc(-c2oc(NC(=O)CCl)c(C#N)c2-c2ccc(OC)cc2)cc1 | · | 2 | -34 | -5 | 7 | -4
Cc1ccc(C(=O)Oc2ccc(Cl)c3cccnc23)cc1[N+](=O)[O-] | -1 | 2 | 68* | -28 | 1 | ·
CCn1c(=O)c(=O)[nH]c2cc(C(=O)NC3CCCc4ccccc43)ccc21 (stereo not drawn) | -4 | 29* | -22 | -6 | 2 | -1
CCC(=O)NC(=S)Nc1ccc(NC(=O)c2ccccc2[N+](=O)[O-])cc1 | -1 | 4 | -32 | 8 | 3 | 2
COCCNC(=O)C/C(C)=N/NC(=O)C(=O)NC1CCCCC1 | 0 | 1 | · | · | 3 | -1
Cc1cc(NC(=O)c2ccccc2F)nc2c1c(=O)oc1ccccc12 | -1 | 4 | · | · | 4 | -6
c1ccc(-c2nc(-n3ccnc3)nc(-n3ccnc3)n2)cc1 | -1 | 46 | 74* | -29 | 2 | -3
COc1ccc(C2CC(=O)C(C(c3ccc(O)cc3)C3C(=O)CC(c4ccc(OC)cc4)CC3=O)C(=O)C2)cc1 (stereo not drawn) | 0 | · | · | · | · | ·
COc1ccc(C(=O)SC2=NCCS2)cc1 | -1 | 3 | -39 | · | -1 | 0
O=[N+]([O-])c1cc(S(=O)(=O)C(F)(F)F)ccc1Sc1nc2ccccc2[nH]1 | -4 | 2 | -54 | 39* | 6 | -1
CCN(CC)S(=O)(=O)c1ccc(N2CCOCC2)c(NC(=O)C23CC4CC(CC(Cl)(C4)C2)C3)c1 | · | 3 | -49 | 5 | 5 | 3
O=C(N/N=C/c1ccc(F)cc1)c1cc(-c2ccco2)nc2ccccc12 | 53* | 34 | -6 | 1 | 1 | 3
COc1ccc(/C=N/NC(=O)CCn2cnc(-c3ccccc3)c2-c2ccccc2)cc1 | 60* | 14 | -36 | 0 | 0 | -3
COc1ccc(-c2csc(C3=C(O)CN(CCCN4CCCC4=O)C3=N)n2)cc1OC | 1 | 2 | · | · | 3 | -2
SMILES | bCat nuc transl | MT stabilizer | BB579 growth dn | Yeast lifespan up | RAM network inh | Efa HMGR inh
Cc1ccc(CSc2nnc(CNc3ccc(F)cc3)o2)cc1 | · | 2 | · | · | 1 | -4
O=S(=O)(NCCSCc1c(Cl)cccc1Cl)c1ccc2c(c1)OCCO2 | -2 | 2 | -56 | 4 | 8.8* | -6
CCOC(=O)c1sc(NC(=O)c2cccc(S(=O)(=O)N(CC)CC)c2)cc1C | 4 | 1 | -8 | -9 | 10* | -5
COc1cc(C(=O)OC(C)C(=O)Nc2ccc3c(c2)OCO3)ccc1OCc1c(C)noc1C (stereo not drawn) | 0 | 2 | -50 | -24 | 5 | 2
O=C(O)COc1ccccc1/C=N/NC(=O)CN1CCN(S(=O)(=O)c2ccc(Br)cc2)CC1 | -1 | · | · | · | · | ·
O=C(O)c1ccc(N2CC3CC(C2)c2cccc(=O)n2C3)c(NS(=O)(=O)c2cccc(C(F)(F)F)c2)c1 (stereo not drawn) | -1 | 5 | · | · | 1 | 3
O=C(CCc1nnc(CCCc2ccccc2)o1)NCCc1ccco1 | 1 | 2 | · | · | 2 | -4
N#Cc1c(-c2ccccc2Cl)cc(-c2ccccc2)[nH]c1=S | 1 | 11 | · | · | 4 | 1
COC(=O)c1ccc(/C(O)=C(\C#N)c2nc3ccccc3s2)cc1 | -2 | 4 | -4 | 31* | 0 | -4
c1ccc2c(c1)CCCC2C1=NCCN1 (stereo not drawn) | · | 3 | -31 | 3 | 1 | 0
O=C(O)c1ccc(S(=O)(=O)N(Cc2cccs2)CC2CCCO2)cc1 (stereo not drawn) | 0 | · | · | · | · | ·
O=C(Nc1ccc(F)cc1)c1ccccc1NS(=O)(=O)N1CCCC1 | 0 | 3 | · | · | 1 | -6
C#CCNC(=O)C1CCN(c2cc(C)nc(-c3ccccc3)n2)CC1 | 0 | 3 | · | · | 2 | 5
COc1ccc2nc(Nc3nc(CSc4ccc(C)cc4)cc(=O)[nH]3)nc(C)c2c1 | 1 | 2 | · | · | 11* | -6
O/N=C/c1ccc(OCc2ccccc2)c(Br)c1 | · | 7 | 45* | -11 | -1 | -7
Cc1ccc(C(=O)N2C(CC(=O)Nc3ccc(Cl)cc3)C(=O)NC3CCCCC32)cc1 (stereo not drawn) | 0 | 20* | · | · | 2 | -12
COc1ccc(/C=N/NC(=O)c2[nH]nc3c2CCc2ccccc2-3)cc1OC | 127* | 22* | -20 | 1 | 3 | -1
O=C(COC(=O)CCCN1C(=O)c2cccc3cccc(c23)C1=O)Nc1cccc(Br)c1 | · | 13* | -33 | 5 | 6 | 0
NNC(=O)c1cc2sccc2s1 | -3 | · | · | · | · | ·
Oc1ccc(-c2nc(-c3ccc(O)c(O)c3)cs2)cc1 | 66* | 15* | 3 | -6 | 4 | -10
CC(C)c1ccc(-c2noc(C3CCCN(C(=O)c4ccc(F)cc4F)C3)n2)cc1 (stereo not drawn) | 2 | 2 | -46 | -12 | 10* | -2
COc1ccc(C(=O)N/N=C/c2cc3ccccc3[nH]c2=S)cc1 | · | 2 | -67 | 6 | 9.5* | 0
O=[N+]([O-])c1cc(S(=O)(=O)C(F)(F)F)ccc1Sc1nc2ccccc2s1 | -1 | 2 | -22 | 21 | 8.5* | -1
CC(C)(C)CNc1cc(N2CCCC2)ccc1[N+](=O)[O-] | 0 | 1 | -3 | 1 | 6 | -3
